Assay results pooled from the literature.
Converted amounts (≈) assume the structure as drawn.

O=C(CCCCc1ccccc1)CP(=O)(O)O — MIC (Bacillus subtilis; microbial growth; ATCC23857): > 200 µg/mL
C[C@@H]1[C@H](O)[C@@H](C)/C=C/C=C/C=C/C=C/C=C/C=C/C=C/[C@H](O[C@@H]2O[C@H](C)[C@@H](O)[C@H](N)[C@@H]2O)C[C@@H]2O[C@](O)(C[C@@H](O)C[C@@H](O)[C@H](O)CC[C@@H](O)C[C@@H](O)CC(=O)O[C@H]1C)C[C@H](O)[C@H]2C(=O)O — MIC (Cryptococcus neoformans; microbial growth; ATCC90113): 1.25 µg/mL
CC1(C)S[C@@H]2[C@H](NC(=O)[C@H](N)c3ccccc3)C(=O)N2[C@H]1C(=O)O — inhibition zone (Listeria monocytogenes; microbial growth; well diffusion; ATCC7644; 60000 µg/mL): 27 mm
O=C(CCCCC1CCCCC1)CP(=O)(O)O — MIC (Bacillus subtilis; microbial growth; ATCC23857): 25 µg/mL
CC(C)C(C)CCCCCCCCCCCc1cc(O)cc(O)c1 (stereo not drawn) — IC50 (Bacillus subtilis; microbial growth): 11.4 µM
CCCCCC/C=C\CCCCCCCCCC(=O)CP(=O)(O)O — MIC (Bacillus subtilis; microbial growth; ATCC23857): 25 µg/mL
Cc1ccccc1C(=O)NN=Cc1ccc(O)c(Br)c1 — MFC (Cryptococcus neoformans; microbial killing): 4 µg/mL (≈ 12 µM)
Cc1c(NN=C(C#N)C2=NC(=O)CS2)c(=O)n(-c2ccccc2)n1C — inhibition zone (Bacillus subtilis; microbial growth; well diffusion; 100000 µg/mL): 26 mm
CCCCCCCCCCCCCCCc1cc(O)cc(O)c1 — IC50 (Listeria monocytogenes; microbial growth; ATCC19115): > 200 µM
CCC[C@H]1CN(c2cccc(OC(F)(F)F)c2)C(=O)CN1Cc1cncn1Cc1ccc(Br)cc1 — MIC (Cryptococcus neoformans; microbial growth; broth dilution): 3 to 6 µM
CC(C)CCCCCCCCCCCCCCc1cc(O)cc(O)c1 — IC50 (Bacillus subtilis; microbial growth): 10.2 µM
NC[C@H]1O[C@H](O[C@H]2[C@H](O)[C@@H](O[C@H]3O[C@H](CO)[C@@H](O)[C@H](N)[C@H]3O)[C@H](N)C[C@@H]2N)[C@H](N)C[C@@H]1O — MIC (Listeria monocytogenes; microbial growth; ATCC19115): 4.7 µg/mL
CCCCCC/C=C\CCCCCCCCCC(=O)NP(=O)(O)O — MIC (Bacillus subtilis; microbial growth; ATCC23857): 100 µg/mL
CC[C@H](C)C[C@H](C)CCCCCCCCC(=O)N[C@H]1C[C@@H](O)[C@@H](NCCN)NC(=O)[C@@H]2[C@@H](O)CCN2C(=O)[C@H]([C@H](O)CCN)NC(=O)[C@H]([C@H](O)[C@@H](O)c2ccc(O)cc2)NC(=O)[C@@H]2C[C@@H](O)CN2C(=O)[C@H]([C@@H](C)O)NC1=O — MIC (Nakaseomyces glabratus; microbial growth; broth dilution; MY1381): 0.25 µg/mL
CC(=O)C1=C(O)C(CC(C)C)NC1=O (stereo not drawn) — MIC (Proteus vulgaris; microbial growth; ATCC33420): > 200 µg/mL
